Measured values published in publication PMC6675461 (Bioorganic & medicinal chemistry, 2009).
Like-named read-outs stand apart in the source and are kept apart here.

Key:
[1] = tested on: three melanoma cell lines (B16-F1, A375, WM-164); test: SRB assay, average over melanoma cell lines and selectivity vs fibroblast; type: cell-based, human, mouse; conditions: for IC50: read-out: Aver. (average IC50 of three melanoma cells IC50s); for Antiproliferative activity on melanoma cell lines, in words: reference compounds, in vitro; for Ratio = (IC50 of fibroblast cell)/(the average IC50 of melanoma cell lines): selectivity, fold
[2] = tested on: four prostate cancer cell lines (DU 145, PC-3, LNCaP, PPC-1); test: SRB assay, average over prostate cancer cell lines and selectivity vs RH7777; type: cell-based, human; conditions: for Ratio = (IC50 of RH7777 cell)/(average IC50 of prostate cell lines): selectivity, fold
In short: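 The control line was LPL receptor-negative RH7777 in DMEM/10% FBS. The prostate IC50s were averaged. Selectivity = IC50 in RH7777 divided by the average tumor-cell IC50.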

[3] = tested on: NCI-60 human tumor cell lines; test: NCI-60 human tumor cell line anticancer drug screen; type: cell-based; conditions: read-out: GI50 range, all nine types of cancer cells
WM-164 cells = test: SRB antiproliferative assay, WM-164 melanoma cells; type: cell-based, human; conditions: read-out: IC50 ± SEM WM-164
In short: (§1)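 Melanoma lines (human A375, WM-164; mouse B16-F1) and human dermal fibroblasts were grown in DMEM with 5% FBS, 1% antibiotic/antimycotic and bovine insulin (5 μg/mL) at 37 °C, 5% CO2. Diastereomeric mixtures were applied over a wide concentration range for 48 h. Cells were then TCA-fixed (10%), washed, air-dried overnight and SRB-stained, with absorbance read at 560 nm. IC50 (50% growth inhibition versus untreated) was obtained by nonlinear regression.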

B16-F1 cells = test: SRB antiproliferative assay, B16-F1 melanoma cells; type: cell-based, mouse; conditions: read-out: IC50 ± SEM B16-F1, 48 h, diastereomeric mixtures
In short: as §1

A375 cells = test: SRB antiproliferative assay, A375 melanoma cells; type: cell-based, human; conditions: read-out: IC50 ± SEM A375
In short: as §1

[4] = tested on: Human dermal fibroblast cells; test: SRB assay, fibroblast control cells; type: cell-based; conditions: read-out: IC50 ± SEM Fibroblast, 48 h, control cell line for melanoma
In short: as §1

A375 melanoma tumors = test: A375 melanoma xenograft in athymic nude mice; type: in vivo
LPA1 = LPA1 (Homo sapiens, UniProt Q92633); test: FLIPR intracellular calcium mobilization assay, LPA1-transfected Chem-1 cells; type: cell-based; conditions: top concentration 10 μM; 15% activation of oleoyl-LPA Emax = agonist
Sequence of LPA1 (Q92633 whole entry, species assumed): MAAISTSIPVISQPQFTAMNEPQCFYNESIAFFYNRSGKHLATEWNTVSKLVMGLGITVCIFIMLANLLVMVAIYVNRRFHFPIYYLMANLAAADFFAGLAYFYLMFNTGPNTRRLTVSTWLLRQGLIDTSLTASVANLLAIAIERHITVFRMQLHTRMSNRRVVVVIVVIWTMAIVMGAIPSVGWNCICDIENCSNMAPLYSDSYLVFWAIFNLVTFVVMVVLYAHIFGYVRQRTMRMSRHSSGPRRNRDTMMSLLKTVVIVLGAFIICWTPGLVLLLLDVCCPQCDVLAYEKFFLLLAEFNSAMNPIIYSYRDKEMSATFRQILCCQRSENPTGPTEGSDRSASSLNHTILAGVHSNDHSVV

LPA3 = target: T1, LPA3 (Homo sapiens, UniProt Q9UBY5); test: FLIPR intracellular calcium mobilization assay, LPA3-transfected Chem-1 cells; type: cell-based; conditions: top concentration 10 μM; 15% activation of oleoyl-LPA Emax = agonist
T1 sequence (Q9UBY5 1-353): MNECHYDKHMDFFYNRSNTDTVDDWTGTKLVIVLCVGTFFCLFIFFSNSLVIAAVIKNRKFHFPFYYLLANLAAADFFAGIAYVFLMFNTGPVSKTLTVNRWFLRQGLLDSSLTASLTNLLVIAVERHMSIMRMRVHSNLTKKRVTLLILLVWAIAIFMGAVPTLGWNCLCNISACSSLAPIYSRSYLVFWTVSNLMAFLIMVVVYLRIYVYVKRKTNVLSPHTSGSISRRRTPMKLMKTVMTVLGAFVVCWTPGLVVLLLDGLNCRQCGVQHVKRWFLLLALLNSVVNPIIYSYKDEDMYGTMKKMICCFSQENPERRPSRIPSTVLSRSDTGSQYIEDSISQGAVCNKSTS

LPA5 = LPA5 (Homo sapiens, UniProt Q9H1C0); test: FLIPR intracellular calcium mobilization assay, LPA5-transfected Chem-1 cells; type: cell-based; conditions: top concentration 10 μM; 15% activation of oleoyl-LPA Emax = agonist
Sequence of LPA5 (Q9H1C0 whole entry, species assumed): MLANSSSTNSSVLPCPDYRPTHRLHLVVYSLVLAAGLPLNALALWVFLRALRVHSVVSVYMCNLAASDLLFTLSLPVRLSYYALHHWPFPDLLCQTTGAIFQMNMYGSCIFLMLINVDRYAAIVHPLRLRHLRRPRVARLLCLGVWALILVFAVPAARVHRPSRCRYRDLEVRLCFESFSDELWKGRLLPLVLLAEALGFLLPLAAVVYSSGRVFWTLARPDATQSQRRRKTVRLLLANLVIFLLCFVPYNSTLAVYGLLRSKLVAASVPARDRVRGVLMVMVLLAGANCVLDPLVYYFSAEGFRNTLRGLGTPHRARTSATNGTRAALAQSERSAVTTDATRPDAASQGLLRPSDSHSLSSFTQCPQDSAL

DU 145 cells = test: SRB antiproliferative assay, DU 145 prostate cancer cells; type: cell-based, human; conditions: read-out: IC50 ± SEM DU 145; SRB, 96 h, Table 2
In short: (§2)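 Prostate cancer cells were grown in RPMI1640 with 10% FBS at 37 °C, 5% CO2. Cells were fixed with 10% TCA and stained with 0.4% SRB, and absorbance was read at 540 nm. IC50 came from nonlinear regression of % survival versus concentration.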

PC-3 cells = test: SRB antiproliferative assay, PC-3 prostate cancer cells; type: cell-based, human; conditions: read-out: IC50 ± SEM PC-3; SRB, 96 h, Table 2
LNCaP cells = test: SRB antiproliferative assay, LNCaP prostate cancer cells; type: cell-based, human; conditions: read-out: IC50 ± SEM LNCaP; SRB, 96 h, Table 2
In short: as §2

PPC-1 cells = test: SRB antiproliferative assay, PPC-1 prostate cancer cells; type: cell-based, human; conditions: read-out: IC50 ± SEM PPC-1; SRB, 96 h, Table 2
In short: as §2

[5] = SRB, 48 h, diastereomeric mixtures
[6] = read-out: Aver. (average IC50 of four prostate cells IC50s), DU 145, PC-3, LNCaP, PPC-1

| Compound | IC50 (B16-F1 cells) | IC50 (A375 cells; [5]) | IC50 (WM-164 cells; [5]) | IC50 (DU 145 cells) | IC50 (PC-3 cells) | IC50 (LNCaP cells) | IC50 (PPC-1 cells) | IC50 [2, 6] | Ratio = (IC50 of RH7777 cell)/(average IC50 of prostate cell lines) [2] | IC50 [4] | IC50 ([1]; B16-F1, A375, WM-164) | other results |
| --- | --- | --- | --- | --- | --- | --- | --- | --- | --- | --- | --- | --- |
| CCCCCCCCCCCCCCCCCCNC(=O)[C@@H]1CSC(c2ccccc2)N1 (mixture of isomers) [Compound 1a, (2RS,4R)-2-Phenyl-thiazolidine-4-carboxylic acid octadecylamide] | – | – | – | – | – | – | – | – | – | – | – | IC50 ([1]; Fibroblast): 11.6 µM; IC50 ([2]; Homo sapiens, RH7777, read-out: Aver. (average IC50 of four prostate cells IC50s)): 6.9 µM; GI50 [3]: 0.12 to 10.9 µM |
| CCCCCCCCC/C=C/CCCCCCCNC(=O)[C@@H]1CSC(c2ccccc2)N1 (mixture of isomers) [Compound 3jc, (2RS,4R)-2-Phenyl-thiazolidine-4-carboxylic acid (E)-octadec-8-enylamide] | – | – | – | – | – | – | – | – | – | – | – | IC50 (WM-164 cells; Homo sapiens, WM164, 48 h): 2.4 ± 0.2 µM; IC50 ([1]; Fibroblast): 5.9 µM |
| [NH2][Pt]([NH2])([Cl])[Cl] [CDDP, cisplatin, reference compound] | > 100 µM | > 100 µM | > 100 µM | – | – | – | – | – | – | > 100 µM | – | Antiproliferative activity on melanoma cell lines, in words [1]: resistant |
| CN(C)/N=N/c1[nH]cnc1C(N)=O [DTIC, dacarbazine] | – | – | – | – | – | – | – | – | – | – | – | Antiproliferative activity on melanoma cell lines, in words [1]: inactive; tumor growth inhibition (A375 melanoma tumors; 60 mg/kg i.p. once daily, end of treatment, nude mice): 42%; body weight change during the experiment (A375 melanoma tumors; mouse, in vivo): no significant body weight loss |
| Cc1noc(-c2ccc(CSCCC(=O)O)cc2)c1NC(=O)OC(C)c1ccccc1Cl (stereo not drawn) [Ki16425, reference compound] | – | – | – | – | – | – | – | – | – | – | – | agonist activity on LPA1, in words (LPA1): did not show agonist effect; agonist activity on LPA3, in words (LPA3): did not show agonist effect; agonist activity on LPA5, in words (LPA5): did not show agonist effect |
| CNC(=O)c1cc(Oc2ccc(NC(=O)Nc3ccc(Cl)c(C(F)(F)F)c3)cc2)ccn1 [Sorafenib, reference compound] | – | – | – | – | – | – | – | – | – | – | – | IC50 (A375 cells; Homo sapiens, A-375, 48 h): 5.4 ± 0.5 µM |
| (2RS,4R)-3-Acetyl-2-(4-acetylamino-phenyl)-thiazolidine-4-carboxylic acid hexadecylamide [Compound 4] | 15 ± 0.8 µM | 12.6 ± 0.5 µM | 20.4 ± 0.8 µM | 14.9 ± 2.2 µM | 9 ± 1.3 µM | 10.6 ± 0.6 µM | 6.8 ± 0.8 µM | 10.3 µM | 1.3 | 57.7 ± 1.3 µM | 16 µM | Ratio = (IC50 of fibroblast cell)/(the average IC50 of melanoma cell lines) [1]: 3.6 |

The next lines start with results.

| IC50 (B16-F1 cells) | IC50 (A375 cells; [5]) | IC50 (WM-164 cells; [5]) | IC50 (DU 145 cells) | IC50 (PC-3 cells) | IC50 (LNCaP cells) | IC50 (PPC-1 cells) | IC50 [2, 6] | Ratio = (IC50 of RH7777 cell)/(average IC50 of prostate cell lines) [2] | Compound | IC50 [4] | IC50 ([1]; B16-F1, A375, WM-164) | other results |
| --- | --- | --- | --- | --- | --- | --- | --- | --- | --- | --- | --- | --- |
| 18.9 ± 1.3 µM | 20.6 ± 2.1 µM | 10.7 ± 0.9 µM | 3.9 ± 0.4 µM | 3.7 ± 0.2 µM | 1.8 ± 0.1 µM | 0.8 ± 0.1 µM | 2.6 µM | 3.6 | (2RS,4R)-2-(4-Acetylamino-phenyl)-thiazolidine-4-carboxylic acid (1-methyl-octadecyl)-amide [Compound 3ia] | > 100 µM | 16.7 µM | fold decrease in potency compared with 1b, melanoma cells ([1]; from average IC50): 9.3 fold; fold decrease in potency compared with 1b, prostate cancer cells ([2]; from average IC50): 2.4 fold |
| 3.9 ± 0.3 µM | 2.1 ± 0.1 µM | 1.7 ± 0.1 µM | 1.9 ± 0.3 µM | 2.1 ± 0.1 µM | 3.5 ± 0.7 µM | 1.6 ± 0.1 µM | 2.3 µM | 2.4 | (2RS,4R)-2-(4-Acetylamino-phenyl)-thiazolidine-4-carboxylic acid-(9H-fluoren-2-yl)-amide [Compound 3id] | 28.9 ± 1 µM | 2.6 µM | Ratio = (IC50 of fibroblast cell)/(the average IC50 of melanoma cell lines) [1]: 11.3 |
